NR2E3 ag-1 = agonists of human nuclear receptor NR2E3; actives 0.12% (n = 320,000); GST-NR2E3/biotin-RetCOR TR-FRET, 1536-well; inhibition of corepressor binding, % at 4.78 µM;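 active = percent inhibition above the cutoff of mean plus 3 SD of all tested compounds, set per screening campaign, cut at about 20% in these data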
Target sequence (Q9Y5X4 whole entry, looked up): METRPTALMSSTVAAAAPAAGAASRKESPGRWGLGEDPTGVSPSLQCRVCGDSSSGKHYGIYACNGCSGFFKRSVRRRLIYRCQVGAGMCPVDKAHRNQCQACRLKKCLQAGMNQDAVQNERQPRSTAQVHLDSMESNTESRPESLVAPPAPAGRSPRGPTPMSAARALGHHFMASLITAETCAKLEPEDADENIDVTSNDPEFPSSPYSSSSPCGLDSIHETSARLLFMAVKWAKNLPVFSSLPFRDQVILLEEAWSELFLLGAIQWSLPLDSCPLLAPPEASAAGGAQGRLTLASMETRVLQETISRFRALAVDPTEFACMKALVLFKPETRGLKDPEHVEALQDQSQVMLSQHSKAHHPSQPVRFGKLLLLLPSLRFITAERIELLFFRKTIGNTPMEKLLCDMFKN
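Material – GST-tagged NR2E3 plus biotinylated RetCOR corepressor · Quantity – NR2E3 fusion 1.35 nM · Times – 5 h incubation at 4 °C · Medium – pH 7.5 Tris-based buffer · Technique – TR-FRET, Eu(K)-anti-GST donor, streptavidin-D2 acceptor, ex 340, em 617/671 nm · Benchmarks – high control biotin, low control 0.6% DMSO · Format – 1536-well plates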
Gli-Sufu antag = antagonists of Gli-Sufu signaling | inhibition, % at 5 µM | Sufu-KO-LIGHT fibroblasts, Gli luciferase reporter luminescence | actives 0.74% (n = 340,000);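 active = inhibition above about 55%, limit read from the data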
NR2E3 ag-2 = agonists of human NR2E3 nuclear receptor. CHO-S Gal4-NCOR/VP16-NR2E3 two-hybrid, luciferase. inhibition of corepressor binding, % at 3.98 µM. actives 0.35% (n = 360,000). AID 602229;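 active = inhibition above the mean of all tested compounds plus 3 SD, cut at about 70% in these data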;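 note: higher means lower luciferase signal from less NR2E3 corepressor binding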
697 NFkB inh = lowers PMA/ionomycin-induced NF-kB signal in 697 B cells. 697 B-cell NF-kB luciferase reporter, 16 h. inhibition, % at 4 µM. actives 0.33% (n = 330,000); in the data active = inhibition above about 35%
Jurkat NFkB inh = inhibitors of the PMA/ionomycin-induced NF-kB reporter in Jurkat cells; PMA/ionomycin-induced NF-kB luciferase reporter, luminescence; inhibition, % at 4 µM; actives 0.53% (n = 330,000); AID 435003; in the data active = inhibition above about 50%
GalR3 antag = blocks the human galanin receptor 3; actives 0.44% (n = 360,000); HEK293 GalR3-CNG cAMP membrane potential fluorescence; galR3 body fused to GalR1 C-terminus; O60755; AID 651719; inhibition, % at 3 µM;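 active = inhibition above the screen-wide average plus 3 SD, cut at about 13% in these data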;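 note: forskolin and galanin both at EC90 stimulate the cells; cAMP rise reported by CNG channel membrane potential dye signal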
697 NFkB conf = inhibitors of the PMA/ionomycin-induced NF-kB reporter in 697 B cells, retest | shares compounds with 697 NFkB inh | 697 B-cell NF-kB luciferase, 16 h | actives 35% (n = 2,000) | inhibition, % at 4 µM; in the data active = inhibition mostly above about 28%, no sharp cut-off; inactive = mostly below about 22%
Hits are given with their value; . = inactive; / = not tested or not shown. Sampled rows, rich in hits. Any-hit rate of the full collection: about 1.8%.

SMILES	NR2E3 ag-1	Gli-Sufu antag	NR2E3 ag-2	697 NFkB inh	Jurkat NFkB inh	GalR3 antag	697 NFkB conf
Cn1c(=O)n(C)c2cc(NC(=O)CSc3nnc(-c4ccccc4O)n3-c3ccccc3)ccc21	.	.	.	36	.	.	41
COc1ccc(-n2c(-c3ccccc3)nnc2-c2ccc(Cl)cc2)cc1	.	.	.	.	.	.	/
Cn1c(SCC(=O)Nc2ccc3c(c2)OCCO3)nnc1C1CC1	.	.	.	.	.	.	/
COc1ccc(NS(=O)(=O)c2ccc(NC(C)=O)cc2)c(OC)c1	.	.	.	.	.	.	/
Cc1ccc(NC(=O)c2cnn(-c3ccccc3)c2C)c(C)c1	.	.	.	.	.	.	/
C=CCN1C(=O)c2n[nH]c(COC)c2C1c1cccc(C(F)(F)F)c1 (configuration not stated)	/	/	/	/	/	.	/
CN1CCN(C(=O)CSc2nnc(COc3ccc(Cl)cc3)o2)CC1	.	/	.	.	.	.	/
CN(C)C1=NC[C@H](Cc2ccccc2)N1CCCC1CCCCC1	.	.	.	.	.	.	/
CCOc1ccc(OCCC(=O)OCC(=O)Nc2ccc(Cl)cn2)cc1	.	.	.	.	.	.	/
NC(=S)Nc1ncc(C(F)(F)F)cc1Cl	.	.	.	47	.	.	.
CCCCc1ccc(-c2nn[nH]n2)nc1	/	/	.	/	/	.	/
Cc1ccc(-c2nc(C(=O)NCC3CCCO3)cc3c2[nH]c2ccccc23)cc1 (configuration not stated)	.	.	.	39	.	.	36
COC(=O)[C@H](N[C@H](/C=C/c1ccccc1)[C@@H](O)Cc1ccccc1)c1ccccc1	/	/	/	/	/	.	/
c1cc2c(cc1Nc1nc(-c3ccc4c(c3)OCO4)cs1)OCCO2	.	.	.	.	.	.	/
CN(C)c1ccc(C(=O)NCC2CCN(C(=O)C(=O)c3cccs3)CC2)cc1	/	/	/	/	/	.	/
Cc1ccn2c(=O)nc(SCC(=O)Nc3cccc4ccccc34)nc2c1	.	.	.	.	.	.	/
COC(=O)[C@]12C[C@H](CC(=O)N3CCCC3)C(=O)N(CCC3=CCCCC3)C1=C[C@H](C(C)(C)C)O[C@@H]2C	/	/	/	/	/	.	/
CC(C)NC(=O)c1ccc2c(=O)n(CC3CCCO3)c(=S)[nH]c2c1 (configuration not stated)	.	.	.	36	.	.	.
CCn1c(=O)cc(OCC(=O)NCc2ccc(C)o2)c2ccccc21	.	.	.	36	.	.	42
COC(=O)c1cc2c(c3c4cc(OC)ccc4n(S(=O)(=O)c4ccc(OC)cc4)c13)C(=O)N(Cc1ccc(N(C)C)cc1)C2	/	/	/	/	/	.	/
CCN(CC)c1ccc(/C=C2/C(=O)ON=C2C)cc1	.	.	.	40	.	.	36
Cc1ccc(C(=O)NC2CCCC2)s1	.	.	.	.	.	.	/
COC(=O)C1=C(C)N(Cc2ccc(C(F)(F)F)cc2)C(=NCC2CC2)NC1c1cccc(Cl)c1 (configuration not stated)	/	/	/	/	/	.	/
CC1CCCC(C)N1C(=O)COC(=O)CSc1ccc(C(N)=O)cc1[N+](=O)[O-] (configuration not stated)	.	.	.	35	.	.	.
C#CCn1c(S(=O)(=O)Cc2ccc(F)cc2)nc(-c2ccccc2)c1-c1ccccc1	.	.	.	.	.	.	.
SMILES	NR2E3 ag-1	Gli-Sufu antag	NR2E3 ag-2	697 NFkB inh	Jurkat NFkB inh	GalR3 antag	697 NFkB conf
Cc1cc(C)c(C)c(S(=O)(=O)N2CCC(C(=O)NCCCN3CCOCC3)CC2)c1C	.	.	.	.	.	.	/
c1ccc2c(c1)oc1c(N3CCOCC3)ncnc12	.	.	.	.	.	.	/
Clc1ccc(CN2CCN(c3ncc(Cc4ccccc4)cn3)CC2)cc1	/	/	/	/	/	.	/
C[C@]12CC[C@@H]3c4ccc(OC(=O)c5ccccc5)cc4CC[C@H]3[C@@H]1CC[C@@H]2O	.	.	.	.	.	/	/
CC(=O)Nc1ccc(S(=O)(=O)N2CCC(c3nc4ccc(C)cc4[nH]3)CC2)cc1	.	.	.	38	.	.	.
COc1ccc2sc(NC(=O)c3ccco3)nc2c1	.	.	.	.	.	.	.
CCC(CC)c1nnc(NC(=O)c2cc([N+](=O)[O-])ccc2N2CCOCC2)s1	/	.	.	.	.	.	/
CC1CN/C(=C\C(=O)c2ccccc2)C(=O)N1 (configuration not stated)	.	.	.	.	.	.	/
C[C@H](CO)N1C[C@H](C)[C@@H](CN(C)C(=O)CCC(F)(F)F)OCc2cn(nn2)CCCC1=O	/	/	/	/	/	.	/
Cc1[nH]c2ccccc2c1CC(=O)Nc1ccc(Nc2cccnc2)c(Br)c1	/	/	/	/	/	.	/
CN1CCCCC(NC(=O)c2ccc(C#N)cc2)C1=O (configuration not stated)	/	/	/	/	/	.	/
COc1ccc(N(C(=O)Cc2cccs2)C(C(=O)NC2CCCC2)c2ccncc2)cc1OC (configuration not stated)	.	.	.	.	.	.	/
O=c1c2ccccc2oc2cc(-c3ccc4cc[nH]c4c3)ccc12	/	.	.	.	.	.	/
O=C(NCCc1ccccc1Cl)[C@@H]1CCCN1C(=O)[C@@H](NS(=O)(=O)c1ccc(F)cc1F)c1ccccc1	/	/	/	/	/	.	/
COc1ccc(OC)c(S(=O)(=O)Nc2ccc(-c3ccc4nncn4n3)cc2)c1	.	.	.	35	.	.	.
COc1ccc(C(=O)N/N=C/c2cc(Br)ccc2O)cc1OC	.	.	.	37	.	.	.
COC(=O)C1=C(C(=O)OC)C2CCCC1C1N=NN(c3ccccc3)C21 (configuration not stated)	/	/	/	/	/	.	/
COc1ccc(-c2cc(-c3ccccc3)c(C#N)c(S(C)=O)n2)cc1 (configuration not stated)	.	.	.	37	.	.	.
Cc1ccc(N=Nc2cc(C)ccc2N)cc1	.	.	.	.	.	.	.
Cc1nnsc1NC(=O)OCc1ccc(Cl)cc1Cl	.	.	.	.	.	.	/
CCOc1cc(N2CCOCC2)c(OCC)cc1NC(=O)c1cccc(S(=O)(=O)N2CCOCC2)c1	/	.	.	.	.	.	/
CCCOc1cccc(C2C(C(=O)c3ccco3)=C(O)C(=O)N2CCN(CC)CC)c1 (configuration not stated)	.	.	.	.	.	.	/
Cc1ccc(NS(=O)(=O)c2ccc(Br)s2)cc1S(=O)(=O)N1CCOCC1	.	.	.	46	.	.	.
C[C@H](O)[C@@H]1C(=O)N2CCc3c([nH]c4c(-c5ccccc5)cccc34)[C@@H]2C[C@@H]1N(C)C(=O)c1ccco1	/	/	/	/	/	.	/
CC1=CC(C)(C)Nc2ccc(OC(=O)CCN3C(=O)c4ccccc4C3=O)cc21	.	.	.	41	.	.	.
O=C(O)c1ccccc1-c1ccccc1C(=O)Nc1nc2ccccc2s1	.	.	.	.	.	.	/
